# Laboratory results taken from the RNAGym collection of RNA variant scans (doi:10.1126/science.aae0568).
# Variants at the floor of the assay were thinned out.
# B1: tRNA (parent)
# chain: GUUCCGUUGGCGUAAUGGUAACGCGUCUCCCUCCUAAGGAGAAGACUGCGGGUUCGAGUCCCGUACGGAACG
# Variants of: B1
# Assay: yeast fitness relative to wild type (ratio to wild type); higher = fitter; tRNA-Arg(CCU), competitive growth, 37 C, YPD
# In short: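 Gene amplicons from the start population and from each of six end populations were read by 100-nucleotide paired-end sequencing. Those end populations came from pooled Saccharomyces cerevisiae strains carrying tRNA-Arg(CCU) gene variants at the native locus, competed in YPD at 37°C for 24 hours. Fitness relative to wild type was worked out from changes in genotype frequencies. Genotypes needed ≥ 100 starting reads, and estimates < 0.5 were set to 0.5.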
row,Variant,yeast fitness
1,G18A G58C G68A,≤ 0.5
2,C30A C46U G52C C66U,≤ 0.5
3,G6C C11G A15C G25C C27G C30G G38C,0.61
4,U3A A42C C61A,≤ 0.5
5,C11U A15C C27G A70G,≤ 0.5
6,G6A A15C C29U,≤ 0.5
7,C33G G41C C61G A65U,≤ 0.5
8,C5G C33A,0.616
9,C4U C27U C29G A42C,≤ 0.5
10,U7A G10C A40G U53A G63A,≤ 0.5
11,A15G G58A,0.909
12,C4G G18C C30A,≤ 0.5
13,U7C A45U U54C,0.557
14,U3C C27G C49G,≤ 0.5
15,A14C C27G C60A A65U,≤ 0.5
16,U7G G41C G58C U59C,≤ 0.5
17,U19G G51C,0.537
18,C4U A14G C30A,0.812
19,C11A A43G U64A,0.601
20,G9C A15U U28G C66A,≤ 0.5
21,G17A C34U,0.573
22,C62A G63A A70C,0.54
23,C31U G44A A45U A57G,0.537
24,C31U A45U C46G,0.94

row,Variant,yeast fitness
1,C4G C29G A36C A37U A40C A45G G51A,0.503
2,A42U A43U A57G A70U,0.574
3,G39C A69C,0.834
4,C27G C46U A70C,0.729
5,U3A G10A C27U A40U,≤ 0.5
6,G9A U26A A36U A40C A65U,≤ 0.5
7,C11A G52A C62U,≤ 0.5
8,U2C A15U A20U C27U C61G,≤ 0.5
9,G17C A36U G44C,≤ 0.5
10,U3C C5A A15U A20G,≤ 0.5
11,C24U C33G G52C C61U,≤ 0.5
12,C5U A42G G51C,0.549
13,U3G C30G G56A,≤ 0.5
14,U8C A36U G38A A65C,0.579
15,U16A U19C C46A A57G C61A A70C,0.656
16,U2G U13A C22U U54A C61G A69C,≤ 0.5
17,G9A G10A C31G G52A C60U,≤ 0.5
18,C34U U53C A69C,≤ 0.5
19,U8G C31U C66U,≤ 0.5
20,U3A G12C A21C A36C G68C,≤ 0.5
21,U28C C30G,0.667
22,C22U G50C,0.818
23,U32C A42C,0.866
24,G10A U35G A37U U47C G56C U64C A69C,≤ 0.5

row,Variant,yeast fitness
1,C5G G10C U13G C31G U59A,≤ 0.5
2,U7C C11U G39C A45U,≤ 0.5
3,U8A U19G C22U,≤ 0.5
4,A21G C29G C55U A69C,≤ 0.5
5,G6C G18C C22U,0.548
6,G6C U8G U19G C33A A42C G58A,≤ 0.5
7,C24A G63A,0.658
8,U7C C24A G68A,≤ 0.5
9,G18C C22G A69C,≤ 0.5
10,G10C C33G A36C,≤ 0.5
11,A15G U26G A65C,0.632
12,A57U C60G,0.532
13,A42G G52A,0.648
14,G6A C29U U47A G51A A57G,≤ 0.5
15,C5U C11G C24U A42C A65C,0.605
16,U13C C31G C33G,≤ 0.5
17,G10A A20G G41A C49U U53A C66G,≤ 0.5
18,C4U C11G A45U C49U C61G,≤ 0.5
19,G44C G52A C62G A69G,≤ 0.5
20,G41A A57U,0.759
21,A21U C24G U47A,≤ 0.5
22,A37C A57U,0.633
23,A15G G52A,0.772
24,C33A G51C C62G,≤ 0.5

row,Variant,yeast fitness
1,C30A C31U C66U A69U,≤ 0.5
2,U7C C22U C49U C55A,≤ 0.5
3,U2C C24U C60A,≤ 0.5
4,U8C A14G,0.934
5,G6C U8C G58C G67A,≤ 0.5
6,A15G A36C G50C,≤ 0.5
7,G23C C24A C30G A37C A45U G68C,≤ 0.5
8,G18A U35A A40G C61U,≤ 0.5
9,U16C C31A,0.906
10,G10U A69U,0.864
11,U13A C22G C24G A36U A40C G51C,0.548
12,U32C U54A A65G,≤ 0.5
13,A20U C24G A70G,≤ 0.5
14,C5U G41A G56C C62G G68C,≤ 0.5
15,G17C C29G U32G G38A U53C,≤ 0.5
16,A14G C33U,0.616
17,A15G U54A,0.648
18,C24U G44C C62U,0.784
19,U7G C22U C24U U53A,≤ 0.5
20,C24U G25C C30U A45U C49G A65U,≤ 0.5
21,G9C C24A C62G A69C,≤ 0.5
22,A14G A40G G41A A45U U47C,≤ 0.5
23,U8A G9A A21C,≤ 0.5
24,A14U C22G A43U A57C G63C C66U,≤ 0.5

row,Variant,yeast fitness
1,U7A U8A G67C,≤ 0.5
2,C4U C27G G63A,≤ 0.5
3,U2A C4A C22A C55U,≤ 0.5
4,C5U G9A U26C G67U,≤ 0.5
5,G23A C27U C29U G39A G58A A65C,≤ 0.5
6,C31A A36C G44A A57U C66A,≤ 0.5
7,G56A C61U C62G,≤ 0.5
8,C4G C5A C27A,0.641
9,U13C A15G C30A C62G,≤ 0.5
10,C29A C31G C55A G58A,0.568
11,C31A A70C,0.783
12,C4A C5G G51A C60U G67A,≤ 0.5
13,A20G U26A U35A A37U,0.55
14,A14C C60A A65U,≤ 0.5
15,G18A A20G A69C,≤ 0.5
16,G10A U16A A57U,0.558
17,G52C U54C,0.608
18,U19C A20U A70U,0.794
19,C27A G63C G68C,0.524
20,G9A C30A A42C G68A,≤ 0.5
21,C5A C22A C33U A36C,0.502
22,C5G A14U G25A G48C C61A C62U,≤ 0.5
23,U8G A42U A69C,0.509
24,G10A A21C,0.693

row,Variant,yeast fitness
1,G9C A37G,0.623
2,G12A G44A G67C,0.62
3,G38A C46G G56C,≤ 0.5
4,U2C U8A G17C G38A G56C C61A,≤ 0.5
5,U7C G18C A37G G51C,0.697
6,A42U U59G,0.75
7,G10A G23C C29U A36C C49G,0.53
8,C30G A37C G38A A40U A45G,≤ 0.5
9,U7G G63A A65G,0.828
10,U3C U26C G44C U54A A69C,≤ 0.5
11,A57G G58A C60A C66U,0.595
12,C24U C31G U64C,0.572
13,U13C U28C U47C C55A,0.545
14,U47C G58A G67A,0.584
15,A14G U26G A43C C46A,≤ 0.5
16,C29G C62U,0.721
17,C11U A45U A70C,1.06
18,U26A A40C,0.755
19,G23A C29U A45U,0.967
20,U2C C27U A69C,0.729
21,C33U A42U G68A A70G,0.534
22,U54C A69G A70G,0.566
23,U2G G6A C27U A36U G68C,≤ 0.5
24,C11U A45U U54G,≤ 0.5

row,Variant,yeast fitness
1,C5G U8C C11A A15G G18A C30G,≤ 0.5
2,U16C G41C,0.867
3,C60G C61G,≤ 0.5
4,U8C C22G,0.935
5,U3A G6U G12C C22A C55G,≤ 0.5
6,A21G C27A A37U G50A C66U,≤ 0.5
7,C5U U8A A57U,≤ 0.5
8,U3G A21G C31G C33U A43U G56A A69U,≤ 0.5
9,A20G G23A G38C G63A C66A,≤ 0.5
10,U16G U26G A36G G67U G68C,≤ 0.5
11,G6C C11G A15C G25C C27G C30G G38C A40G,≤ 0.5
12,C30U C31U C34A A70C,≤ 0.5
13,G56C C66U,0.699
14,C27A U47A G56C A69C,0.894
15,G10C A20U C60G,0.587
16,C5G C22U U26C,≤ 0.5
17,G41A A70G,0.924
18,A15C U54C C66G,≤ 0.5
19,G17C C46U,0.686
20,U7G G41A G48A,0.911
21,U16A C55A C61A,≤ 0.5
22,G10A C31U C34A A40G U59A,0.596
23,U13A U64C,0.922
